Laboratory results: PMC12866962 (Cell host & microbe, 2026)

What was measured:
[1] = tested on: ThsA from Escherichia coli; conditions: homologous ThsA from Escherichia coli; cited from earlier work
[2] = tested on: BaY2 Thoeris system (type II); assay: Thoeris protection in liquid media; type: cell-based; conditions: for Inhibition of BaY2 Thoeris (phage-induced host population lysis), in words: B. subtilis expressing BaY2 Thoeris, phage SPO1, liquid culture
[3] = tested on: BaY2 Thoeris system (type II); assay: Phage reproduction of SPO1; type: cell-based; conditions: PFUs 15 hours post-infection; 1 mM of compound 1, 333 µM of IP6C, 1 mM of compound 5
Procedure, shortened: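 B. subtilis overnight culture diluted 1:100 in LB; 180 µL added to wells with 2 µL compound stock (DMSO or water). Preincubated 30 min at 30 °C, then ~10,000 PFU SPO1 added; grown at 30 °C, 208 rpm, OD600 every 30 min. After 15 h, cleared supernatant (16,000 g, 10 min) titred by 5 µL drops of 1:10 dilutions on undefended B. subtilis soft-agar lawns.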

[4] = target: T1, BaY2ThsB (Bacillus amyloliquefaciens, UniProt I2C644); type: cell-based; conditions: for His-ADPR production by ThsB: 500 µM of compound, SPO1-infected B. subtilis Pspank-BaY2ThsB, LC-HRMS
[5] = tested on: ThsB (BaY2ThsB or ArThsB); assay: Thermal shift assay; type: binding; conditions: 5 µM protein, 1 mM compound, in the presence of NAD+
Procedure, shortened: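 BaY2ThsB or ArThsB was mixed with test compound or buffer in 10 mM HEPES pH 7.5, 150 mM NaCl, 5 mM MgCl2 with NAD+.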

[6] = target: T2, BaY2ThsA^Macro (Bacillus amyloliquefaciens, UniProt I2C645); assay: IP6C-ADPR and His-ADPR pull-down with BaY2ThsA^Macro; type: binding, Bacillus amyloliquefaciens Y2
[7] = tested on: P. aeruginosa MRSN11538 Thoeris system cloned into P. aeruginosa PAO1; assay: Thoeris protection in liquid media, P. aeruginosa PAO1:Thoeris + Lit1; type: cell-based; conditions: Pseudomonas aeruginosa, PAO1, read-out: IC50 (inhibition of type II Thoeris in P. aeruginosa PAO1:Thoeris)
[8] = tested on: P. aeruginosa MRSN11538 Thoeris system cloned into P. aeruginosa PAO1; assay: Phage reproduction of Lit1 on P. aeruginosa PAO1:Thoeris II; type: cell-based, Pseudomonas aeruginosa; conditions: PFUs 15 hours post-infection; 1 mM of IP6C, 8.2 mM of nicotinamide
Procedure, shortened: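 Overnight P. aeruginosa diluted 1:100 into LB + 10 mM MgSO4. 180 µL went into wells holding 2 µL test compound stock in DMSO or water. After 30 min at 37 °C, ~10,000 PFU Lit1 was added and OD600 read every 30 min at 37 °C. At 15 h, supernatant (16,000 g, 10 min) was titred by drop plaque assay on undefended P. aeruginosa.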

[9] = tested on: E. faecalis DS16 Thoeris system cloned into E. faecalis OG1RF; assay: Thoeris protection in liquid media, E. faecalis OG1RF:Thoeris + NPV1; type: cell-based; conditions: Enterococcus faecalis, read-out: IC50 (inhibition of type II Thoeris in E. faecalis OG1RF:Thoeris)
[10] = tested on: E. faecalis DS16 Thoeris system cloned into E. faecalis OG1RF; assay: Phage reproduction of NPV1 on E. faecalis OG1RF:Thoeris; type: cell-based, Enterococcus faecalis; conditions: PFUs 15 hours post-infection; 10 mM of IP6C, 8.2 mM of nicotinamide
Procedure, shortened: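 Overnight E. faecalis was diluted 1:1000 into THB + 10 mM MgSO4 and added to compound-containing wells. After 1 h at 37 °C, ~1,000 PFUs NPV1 were added, with OD600 read every 30 min. At 15 h, culture was spun at 16,000 g for 10 min. Supernatant PFUs were titred by small-drop plaque assay on defenceless E. faecalis and compared with input PFUs. Mean ± SEM, three biological replicates.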

[11] = tested on: Thoeris system in the P. aeruginosa MRSN11538 clinical isolate; type: cell-based; conditions: Pseudomonas aeruginosa, read-out: IC50 (sensitization of P. aeruginosa MRSN11538 WT to Lit1)
Procedure, shortened: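 Liquid lysis assay. Host overnight culture diluted 1:100 into LB + 10 mM MgSO4; 180 µL added per well over 2 µL test compound stock (DMSO or water); 30 min at 37 °C before ~10,000 PFU Lit1. OD600 recorded every 30 min at 37 °C. Thoeris strength derived from integrated area under the lysis curve, normalized to no-compound and no-defense controls.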

[12] = tested on: Thoeris system in the P. aeruginosa MRSN11538 clinical isolate; assay: Phage reproduction of Lit1 on P. aeruginosa MRSN11538; type: cell-based, Pseudomonas aeruginosa; conditions: PFUs 20 hours post-infection; 1 mM of IP6C, 8.2 mM of nicotinamide
[13] = tested on: P. aeruginosa PAO1:Thoeris; assay: Preliminary phage therapy model in mice infected with PAO1:Thoeris; type: in vivo, BALB/c mice; conditions: PAO1:Thoeris i.p. infection, IP6C only
[14] = Toxicity test of compounds in mice; type: in vivo
[15] = tested on: human cell lines (hTERT RPE-1, HDFn); assay: Human cell viability assay; type: cell-based; conditions: 72 hours, Cell Titer Glo 2.0
Procedure, shortened: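 hTERT RPE-1 and neonatal dermal fibroblasts were kept in DMEM with 10% FBS, penicillin/streptomycin, 37 °C, 5% CO2, and tested mycoplasma-negative. Cells were seeded at 2,000/well. After 24 h, medium was replaced with 0.1% DMSO vehicle or test compound (stock 1 M in DMSO), six replicate wells per dose. Luminescence was read after 72 h and expressed as percent viability relative to vehicle.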

[16] = tested on: Staphylococcus aureus USA300; assay: Polymicrobial model culture, S. aureus CFUs; type: cell-based; conditions: 300 µM IP6C, 8.5 hours
[17] = tested on: Streptococcus sanguinis SK36; assay: Polymicrobial model culture, S. sanguinis CFUs; type: cell-based; conditions: 300 µM IP6C, 8.5 hours
Procedure, shortened: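 S. aureus USA300, S. sanguinis SK36 and P. aeruginosa PAO1:Thoeris II overnights were mixed 1:1:1, then diluted 1:100 into TSB + 0.5% yeast extract + 10 mM MgSO4. Wells received DMSO or test compound, plus Lit1 (MOI 0.0001) or LB. Incubation was 8.5 h at 37 °C, 5% CO2. CFUs were counted before and after by PBS serial dilution on Streptococcus Selective Agar at 37 °C, 5% CO2. Three replicates.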

[18] = Quantification of IP6C in polymicrobial model culture; type: physicochemical; conditions: after 24 hours in polymicrobial co-culture with phage, LC-MS/MS
Procedure, shortened: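 In the three phage-plus-compound polymicrobial cultures, 1 µL was sampled at start and at 24 h and quenched in 1 mL 90% acetonitrile. Analysis used a HILIC column with 20 mM ammonium acetate pH 9.2 containing medronic acid versus acetonitrile, gradient at 0.4 mL/min. MRM monitored 162.1→117 (quantifier) and 162.1→78.1 (qualifier), quantified against a pure-standard calibration curve.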

[19] = target: T1, BaY2ThsB; assay: IP6C-ADPR pull-down with BaY2ThsB; type: binding, Bacillus amyloliquefaciens Y2; conditions: protein purified from E. coli cells grown with 1.25 mM IP6C
Procedure, shortened: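 E. coli TOP10 co-expressing DelTM-ThsA-TwinStrep and ThsB-His12 from one pBAD operon was induced at OD600 0.6 with 0.2% L-arabinose, with or without test compound, then grown overnight at 16 °C. ThsB was captured on His-tag magnetic beads, heat-denatured 5 min at 98 °C and centrifuged. Supernatant was analysed by LC-MS (extracted ion chromatogram of conjugate).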

[20] = target: T2, BaY2ThsA^Macro; assay: Saturation transfer difference; type: binding, Bacillus amyloliquefaciens Y2; conditions: 10 µM BaY2ThsA^Macro, 1 mM IP6C-ADPR, competed with 1 mM ADPR
[21] = tested on: EcThsA^Macro; assay: ITC experiment; type: binding, Escherichia coli

T1 sequence (I2C644 whole entry): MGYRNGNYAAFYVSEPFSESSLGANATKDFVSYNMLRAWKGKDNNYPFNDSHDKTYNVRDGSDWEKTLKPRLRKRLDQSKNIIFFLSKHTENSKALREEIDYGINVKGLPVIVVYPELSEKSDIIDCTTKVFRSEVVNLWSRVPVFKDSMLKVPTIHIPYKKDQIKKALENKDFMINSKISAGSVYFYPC
T2 sequence (I2C645 83-297): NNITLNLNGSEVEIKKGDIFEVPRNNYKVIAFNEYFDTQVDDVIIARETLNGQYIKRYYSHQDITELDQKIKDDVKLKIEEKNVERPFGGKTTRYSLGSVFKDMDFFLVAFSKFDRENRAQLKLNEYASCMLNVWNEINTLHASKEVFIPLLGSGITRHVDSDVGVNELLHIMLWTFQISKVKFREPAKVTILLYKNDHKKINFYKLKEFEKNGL

Nc1ncnc2c1ncn2[C@@H]1O[C@H](COP(=O)(O)OP(=O)(O)OC[C@H]2OC(O)[C@H](O)[C@@H]2O)[C@@H](O)[C@H]1O (some centres unmarked) [ADPR]
Kd [1]: 4.6 ± 0.5 µM

c1ccn2ccnc2c1 [Compound 26, imidazo[1,2-a]pyridine]
Inhibition of BaY2 Thoeris (phage-induced host population lysis), in words [2]: weak potency

NC(=O)c1ccc2nccn2c1 [IP6C, imidazo[1,2-a]pyridine-6-carboxamide]
IC50 ([2]; Bacillus amyloliquefaciens, read-out: IC50 (inhibition of BaY2 Thoeris)): 10 µM | Phage reproduction of SPO1 on B. subtilis expressing BaY2 Thoeris [3]: promoted the reproduction of SPO1 | Intracellular NAD+ level ([4]; 500 µM of IP6C, after SPO1 infection): unchanged | His-ADPR production by ThsB [4]: abolished His-ADPR production | Binding to ThsB (melting temperature shift) [5]: no significant binding | Amount of His-ADPR bound to BaY2ThsA^Macro ([6]; E. coli co-expressing BaY2ThsA^Macro and BaY2ThsB grown with 1.25 mM IP6C): dramatically decreased | IC50 [7]: 19 µM | Phage propagation of Lit1 on P. aeruginosa PAO1:Thoeris II [8]: allowed P. aeruginosa phages to propagate | IC50 [9]: 8200 µM | Phage proliferation of NPV1 on E. faecalis OG1RF:Thoeris [10]: fully rescued phage proliferation | IC50 [11]: 116 µM | Phage propagation of Lit1 on P. aeruginosa MRSN11538 WT [12]: allowed Lit1 phages to successfully propagate | Survival of mice treated with compound only (no phage) [13]: all mice died within one day | Toxicity to mice ([14]; i.p., 50 μL of 20 mg/mL, observed 7 days): not toxic | Food intake and body weight of mice ([14]; mice treated with IP6C): initially eat less and lose weight | Toxicity to human cell lines [15]: not toxic | S. aureus CFUs in polymicrobial mixture [16]: unaffected | S. sanguinis CFUs in polymicrobial mixture [17]: unaffected | Temporal stability: IP6C levels in co-culture [18]: no measurable decrease

NC(=O)c1ccc2n(cc[n+]2[C@@H]2O[C@H](COP(=O)(O)OP(=O)(O)OC[C@H]3O[C@@H](n4cnc5c(N)ncnc54)[C@H](O)[C@@H]3O)[C@@H](O)[C@H]2O)c1 [IP6C-ADPR]
Intracellular concentration of IP6C-ADPR ([4]; IPTG-inducible BaY2ThsB expression system, cells grown with IP6C, approximated with IP6C-ADPR standard): around 700 nM | Co-purification of IP6C-ADPR with BaY2ThsB [19]: did not co-purify with BaY2ThsB | IP6C-ADPR detected in purified BaY2ThsA^Macro ([6]; protein co-expressed with BaY2ThsB in E. coli grown with 1.25 mM IP6C): no IP6C-ADPR was detected | Binding to BaY2ThsA^Macro by STD NMR [20]: binds poorly | Binding to EcThsA^Macro by ITC [21]: did not reveal any interpretable binding

N[C@@H](Cc1c[nH]cn1)C(=O)O [histidine, reference compound]
Binding to ThsB (melting temperature shift) [5]: no significant binding

NC(=O)c1cccnc1 [nicotinamide]
Inhibition of BaY2 Thoeris (phage-induced host population lysis), in words ([2]; listed as 9): fully inhibited the Thoeris defense | His-ADPR production by ThsB [4]: inhibited His-ADPR production | IC50 [7]: 185 µM | Phage propagation of Lit1 on P. aeruginosa PAO1:Thoeris II [8]: allowed P. aeruginosa phages to propagate | IC50 [9]: 1500 µM | Phage proliferation of NPV1 on E. faecalis OG1RF:Thoeris [10]: fully rescued phage proliferation | IC50 [11]: 838 µM | Phage propagation of Lit1 on P. aeruginosa MRSN11538 WT [12]: allowed Lit1 phages to successfully propagate
